From ChEMBL document CHEMBL1149444, “Discovery of imidazo[1,2-b][1,2,4]triazines as GABA(A) alpha2/3 subtype selective agonists for the treatment of anxiety” (J Med Chem, 2006)
Calls of active or inactive are those of the source. The calls are words filed in the database; no cut-off is given here.

What was measured:
[1] = target: T1, GABA-A receptor; alpha-2/beta-3/gamma-2 (Homo sapiens, UniProt P18507+P28472+P47869); assay: Displacement of [3H] Ro15-1788 from recombinant human GABAA alpha2 receptor plus beta-3-gamma-2 expressed in L(tk-) cells; assay type: cell-based
T1 sequence (P18507 whole entry): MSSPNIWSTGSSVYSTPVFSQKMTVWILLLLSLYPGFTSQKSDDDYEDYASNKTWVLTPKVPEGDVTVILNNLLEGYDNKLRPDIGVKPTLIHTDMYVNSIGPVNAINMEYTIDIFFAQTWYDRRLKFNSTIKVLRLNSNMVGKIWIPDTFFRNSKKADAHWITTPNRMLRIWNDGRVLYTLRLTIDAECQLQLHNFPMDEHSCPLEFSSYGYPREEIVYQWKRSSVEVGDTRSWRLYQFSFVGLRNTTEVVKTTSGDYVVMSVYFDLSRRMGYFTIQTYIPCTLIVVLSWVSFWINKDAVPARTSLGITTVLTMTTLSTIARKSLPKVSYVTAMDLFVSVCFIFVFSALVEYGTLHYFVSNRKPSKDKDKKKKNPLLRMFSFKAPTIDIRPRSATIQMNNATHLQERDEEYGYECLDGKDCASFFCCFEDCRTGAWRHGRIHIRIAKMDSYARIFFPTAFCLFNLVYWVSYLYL
T1 sequence (P28472 whole entry): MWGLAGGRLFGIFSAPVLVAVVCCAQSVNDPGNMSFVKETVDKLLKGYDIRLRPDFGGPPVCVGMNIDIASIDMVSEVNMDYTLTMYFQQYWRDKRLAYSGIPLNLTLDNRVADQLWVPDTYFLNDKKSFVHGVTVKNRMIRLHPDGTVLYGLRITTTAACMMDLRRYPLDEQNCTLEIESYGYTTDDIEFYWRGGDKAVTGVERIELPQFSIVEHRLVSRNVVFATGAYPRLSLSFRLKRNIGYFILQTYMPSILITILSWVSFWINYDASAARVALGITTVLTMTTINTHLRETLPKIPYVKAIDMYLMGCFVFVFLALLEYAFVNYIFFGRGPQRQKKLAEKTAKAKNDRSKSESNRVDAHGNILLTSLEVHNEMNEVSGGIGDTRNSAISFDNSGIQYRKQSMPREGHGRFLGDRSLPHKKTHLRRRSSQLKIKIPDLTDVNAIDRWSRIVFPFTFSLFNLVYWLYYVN
T1 sequence (P47869 whole entry): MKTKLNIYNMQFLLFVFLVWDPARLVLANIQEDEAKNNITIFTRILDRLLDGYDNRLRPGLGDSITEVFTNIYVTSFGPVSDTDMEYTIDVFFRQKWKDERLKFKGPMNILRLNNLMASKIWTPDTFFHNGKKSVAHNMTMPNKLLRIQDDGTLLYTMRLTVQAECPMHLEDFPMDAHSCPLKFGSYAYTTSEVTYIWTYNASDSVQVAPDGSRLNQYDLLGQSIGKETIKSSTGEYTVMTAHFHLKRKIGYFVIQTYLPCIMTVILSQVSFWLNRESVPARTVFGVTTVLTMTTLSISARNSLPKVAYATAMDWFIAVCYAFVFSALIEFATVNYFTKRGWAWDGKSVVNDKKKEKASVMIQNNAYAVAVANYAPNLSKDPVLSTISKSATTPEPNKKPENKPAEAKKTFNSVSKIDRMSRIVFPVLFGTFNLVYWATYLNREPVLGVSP

Rattus norvegicus = assay: Sedation in rat chain pulling assay upto 10 mg/kg, po; assay type: functional, organism-based; set-up: dose 10 mg/kg
Method in brief: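 Rat chain-pulling assay for sedation. Mean response rate recorded over a 60 min trial starting immediately after oral dosing up to 10 mg/kg. n = 11-12 per group. Significance versus vehicle at p < 0.01.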

[2] = Plasma clearance in rhesus at 1 mg/kg, iv or 1 mg/kg, po; assay type: ADME, organism-based, Macaca mulatta; conditions: rhesus monkey
Method in brief: (§1)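 Pharmacokinetics in rat, dog or rhesus after 1 mg/kg iv and 1 mg/kg po dosing. Plasma clearance (mL/min/kg), half-life (h), volume of distribution (L/kg) and oral bioavailability (%) were derived.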

[3] = target: GABA-A receptor; alpha-2/beta-3/gamma-2 (Homo sapiens) (UniProt P18507+P28472+P47869); assay: Efficacy against recombinant human GABAA alpha2 receptor plus beta3gamma2 expressed in L(tk-) cells by whole cell patch clamp method relative to chlordiazepoxide; assay type: functional, cell-based
Method in brief: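 Whole-cell patch clamp on L(tk-) cells stably expressing human alpha subunit plus beta3gamma2. GABA applied at an EC20-equivalent concentration. Modulation of that current measured across increasing test-compound concentrations. Efficacy is expressed relative to the maximal response to the full agonist chlordiazepoxide, set at 1.00.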

[4] = Volume of distribution in rat at 1 mg/kg, iv or 1 mg/kg, po; assay type: ADME, organism-based; conditions: in vivo, read-out: Vdss
Method in brief: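 Rat pharmacokinetics after dosing at 1 mg/kg iv and 1 mg/kg po. Plasma clearance in mL/min/kg, half-life in h and volume of distribution in L/kg.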

[5] = target: GABA-A receptor; anion channel (Rattus norvegicus) (UniProt O09028+P15431+P18506+P18508+P19969+P20236+P23574+P23576+P28471+P28473+P30191+P62813+P63079+P63138+Q91ZM7+Q9ES14); assay: Receptor occupancy by displacement of [3H]Ro 15-1788 binding from central Benzodiazepine receptor in rat at 0.3 mg/kg, po; assay type: organism-based; set-up: dose 0.3 mg/kg
Method in brief: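 Central benzodiazepine receptor occupancy in rat after oral dosing, measured by displacement of [3H]Ro15-1788 binding. Plasma concentration was measured at the dose giving 50% occupancy.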

[6] = Oral bioavailability in rhesus at 1 mg/kg, iv or 1 mg/kg, po; assay type: ADME, organism-based, Macaca mulatta; conditions: rhesus monkey, in vivo; method in brief: as §1

CC(C)(O)c1cnn2c(-c3ccc(F)c(-c4c(F)cccc4C#N)c3)cnc2n1
Ki [1]: 1.8 nM | Activity (Rattus norvegicus): inactive | clearance [2]: 5.8 mL/min/kg | Efficacy [3]: 0.38% | Vd [4]: 2.1 L/kg | Activity [5]: 50% | bioavailability [6]: 29%
